pIC50: −log10 of the molar value.
system: DuPro; assay: Inhibition of cell growth was determined in DUPRO cell line of human prostate tumor using MTT assay, on day 6 after treatment; format: functional; conditions: 144 h, read-out: ID50 (the source's name)
Summary of the method: (§1)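 MTT growth assay on human prostate tumour cells seeded in microtitre plates and incubated overnight at 37 °C in humidified 95% air/5% CO₂. Diluted drug stocks were added to the middle 8 columns, with buffer controls in the outer columns. Each concentration was run in quadruplicate. ID₅₀ is the concentration giving 50% growth inhibition on day 6 of treatment.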

Row | Compound | pIC50
1 | CCNCCCCNCC#CCNCCCCNCC | 5.49

same assay, conditions: Homo sapiens, DuPro, 144 h; read-out: ID50 (the source's name)

Row | Compound | pIC50
2 | CCNCCCCNCc1ccccc1CNCCCCNCC | < 4.51
3 | CCNCCCCNCCCCNCCCCNCC [DIETHYLHOMOSPERMINE] | 6.70

same assay, conditions: read-out: ID50 (the source's name)

Row | Compound | pIC50
4 | CCNCCCCNCC1CC1CNCCCCNCC (stereo in doubt; 4) | 7.23
5 | CCNCCCCNCC1CCC1CNCCCCNCC (stereo in doubt; 10) | 7.10
6 | CCNCCCCNCC1CCC1CNCCCCNCC (stereo in doubt; 13) | 6.52

system: DU-145; assay: Inhibition of cell growth was determined in DU145 cell line of human prostate tumor using MTT assay, on day 6 after treatment; format: functional; conditions: Homo sapiens, DU-145, 144 h; read-out: ID50 (the source's name); summary of the method: as §1

Row | Compound | pIC50
7 | CCNCCCCNC/C=C/CNCCCCNCC | 6.66
8 | CCNCCCCNC/C=C\CNCCCCNCC | 7.52
9 | CCNC/C=C\CNCCCCNC/C=C\CNCC | 6.89
10 | CCNCCCCNCC1CC1CNCCCCNCC (stereo in doubt; 7) | 7.70
11 | CCNCCCCNCC1CCC1CNCCCCNCC (stereo in doubt; 13) | 7.68
12 | CCNCCCCNCCCCNCCCCNCC [DIETHYLHOMOSPERMINE] | 7.52

same assay, conditions: read-out: ID50 (the source's name)

Row | Compound | pIC50
13 | CCNCCCCNCC1CC1CNCCCCNCC (stereo in doubt; 4) | 7.80

system: LNCaP; assay: Inhibition of cell growth was determined in LNCaP cell line of Human prostate tumor using MTT assay, on day 6 after treatment; format: functional; conditions: Homo sapiens, LNCaP, 144 h; read-out: ID50 (the source's name); summary of the method: as §1

Row | Compound | pIC50
14 | CCNC/C=C\CNC/C=C\CNCCCCNCC | 6.16
15 | CCNCCCCNC/C=C/CNCCCCNCC | 6.30
16 | CCNC/C=C\CNCCCCNCCCCNCC | 6.68
17 | CCNCCCCNC/C=C\CNCCCCNCC | 7.19
18 | CCNCCCCNCC#CCNCCCCNCC | 5.66
19 | CCNCCCCNCc1ccccc1CNCCCCNCC | < 4.51
20 | CCNC/C=C\CNCCCCNC/C=C\CNCC | 5.52
21 | CCNC/C=C\CNC/C=C\CNC/C=C\CNCC | 6.11
22 | CCNCCCCNCC1CC1CNCCCCNCC (stereo in doubt; 7) | 6.77

same assay, conditions: read-out: ID50 (the source's name)

Row | Compound | pIC50
23 | CCNCCCCNCC1CC1CNCCCCNCC (stereo in doubt; 4) | 6.68
24 | CCNCCCCNCC1CCC1CNCCCCNCC (stereo in doubt; 10) | 6.68
25 | CCNCCCCNCC1CCC1CNCCCCNCC (stereo in doubt; 13) | 6.15

system: PC-3; assay: Inhibition of cell growth was determined in PC-3 cell line of human prostate tumor using MTT assay, on day 6 after treatment; format: functional; conditions: Homo sapiens, PC-3, 144 h; read-out: ID50 (the source's name); summary of the method: as §1

Row | Compound | pIC50
26 | CCNC/C=C\CNC/C=C\CNCCCCNCC | < 4.51
27 | CCNCCCCNC/C=C\CNCCCCNCC | < 4.51
28 | CCNCCCCNCc1ccccc1CNCCCCNCC | < 4.51
29 | CCNC/C=C\CNCCCCNC/C=C\CNCC | 6.15
30 | CCNCCCCNCC1CC1CNCCCCNCC (stereo in doubt; 7) | 5.85
31 | CCNCCCCNCC1CCC1CNCCCCNCC (stereo in doubt; 13) | 5.33
32 | CCNCCCCNCCCCNCCCCNCC [DIETHYLHOMOSPERMINE] | 6.15

same assay, conditions: PC-3, 144 h, read-out: ID50 (the source's name)

Row | Compound | pIC50
33 | CCNCCCCNCC#CCNCCCCNCC | < 4.51

same assay, conditions: read-out: ID50 (the source's name)

Row | Compound | pIC50
34 | CCNCCCCNCC1CC1CNCCCCNCC (stereo in doubt; 4) | 5.80

system: LNCaP; assay: Inhibition of cell growth was determined in LNCaP cell line of human prostate tumor using MTT assay, on day 6 after treatment; format: functional; conditions: 144 h, read-out: ID50 (the source's name); summary of the method: as §1

Row | Compound | pIC50
35 | CCNCCCCNCCCCNCCCCNCC [DIETHYLHOMOSPERMINE] | 7.00
